Assay results pooled from the literature.
Target: Mitogen-activated protein kinase 9 (MAPK9, Homo sapiens, UniProt P45984)

Structure (SMILES)	read-out	mode	technique	tested at	measurement	result
CCC1(CC)NC(=O)c2c(c3ccc(Cl)c(Cl)c3n2C)C1C#N (centres unmarked)	thermal stability	–	DSF	10 µM	ΔTm	0.1 °C
COc1cc(Nc2cnc(C#N)c(O[C@H](C)CN(C)C)n2)ncc1-c1cnn(C)c1	enzyme activity	inhibitor	radiometric	1 µM	remaining activity	98%
O=C1Nc2ccc(Cl)cc2C1=Cc1cc(Cl)c(O)c(Cl)c1	cell-free assay	–	–	0.5 µM	remaining signal	100%
Nc1ncnc2occ(-c3ccc(NC(=O)Nc4cc(C(F)(F)F)ccc4F)cc3)c12	cell-free assay	inhibitor	–	20 µM	remaining signal	0%
COc1cc2ncnc(Nc3ccc(Oc4ccccc4)cc3C)c2cc1OC	enzyme activity	inhibitor	–	1 µM	inhibition	5%
CC(C)(C)c1nc(-c2cccc(NS(=O)(=O)c3c(F)cccc3F)c2F)c(-c2ccnc(N)n2)s1	enzyme activity	inhibitor	radiometric	1 µM	remaining activity	105%
C[C@@H](c1cccc(C#N)c1)n1cc(Cl)cc(C(N)=O)c1=N	cell-free assay	–	competition with immobilised ligand	1 µM	remaining binding	82%
CCN(CC)CCNC(=O)c1c(C)[nH]c(/C=C2\C(=O)Nc3ccc(F)cc32)c1C	cell-free assay	–	–	0.5 µM	remaining signal	96.7%
Cc1ccc(C(=O)Nc2ccc(CN3CCN(C)CC3)c(C(F)(F)F)c2)cc1C#Cc1cnc2cccnn12	enzyme activity	inhibitor	–	23.5 nM	remaining activity	62%
Cn1c2c(Cl)c(Cl)ccc2c2cc(N)[nH]c(=O)c21	thermal stability	–	DSF	10 µM	ΔTm	0.7 °C
Cc1sc(C(=O)NC2COC2)cc1-n1cc(NC(=O)Nc2c(F)cccc2Cl)cn1	enzyme activity	inhibitor	–	10 µM	remaining activity	51.9%
CNC(=O)Nc1ccc2c(c1)CC[C@@]21OC(=O)N(CC(=O)N(Cc2ccc(F)cc2)[C@@H](C)C(F)(F)F)C1=O	cell-free assay	–	competition with immobilised ligand	1 µM	remaining binding	70%
Cn1c2c(c3ccc(Cl)c(Cl)c31)C(C#N)C1(CCCC1)NC2=O (centres unmarked)	thermal stability	–	DSF	10 µM	ΔTm	-0.1 °C
Nc1nc(Nc2ccccc2)sc1C(=O)c1c(F)cccc1F	enzyme activity	inhibitor	–	10 µM	remaining activity	81%
Cc1cc(NC(=O)c2cccc3cc(-c4cccc5[nH]nc(N)c45)ccc23)ccc1F	enzyme activity	inhibitor	–	0.1 µM	activity vs control	86%
Cc1ccc(NC(=O)c2ccc(CN3CCN(C)CC3)cc2)cc1Nc1nc(-c2cccnc2)cs1	cell-free assay	–	–	0.5 µM	remaining signal	110%

Structure (SMILES)	read-out	mode	technique	tested at	measurement	result
CC(=O)Nc1c(C(C)=O)c(=O)n(C)c2nc(-c3ccc(Cl)cc3Cl)c(-c3ccc(Cl)cc3)cc12	cell-free assay	–	competition with immobilised ligand	1 µM	remaining binding	100%
FC(F)c1nc2ccccc2n1-c1nc(N2CCOCC2)nc(N2CCOCC2)n1	enzyme activity	inhibitor	–	10 µM	remaining activity	87%
CN(c1ncccc1CNc1nc(Nc2ccc3c(c2)CC(=O)N3)ncc1C(F)(F)F)S(C)(=O)=O	enzyme activity	inhibitor	–	1 µM	inhibition	12.4%
O=C(Nc1cnn(-c2csc(C(=O)NC3COC3)c2)c1)Nc1c(F)cccc1Cl	enzyme activity	inhibitor	–	5 µM	remaining activity	22.7%
Cn1nc(C(F)(F)F)cc1-c1cnc(N2CCc3cc(S(=O)(=O)Nc4c(F)cc(Cl)cc4F)cc(N4CCCC4=O)c32)nc1	cell-free assay	–	competition with immobilised ligand	1 µM	remaining binding	95%
Cn1c2c(c3ccc(Cl)c(Cl)c31)C(C#N)C1(CCOCC1)NC2=O (centres unmarked)	thermal stability	–	DSF	10 µM	ΔTm	0 °C
COc1ccc2c(O[C@@H]3C[C@H]4C(=O)N[C@]5(C(=O)O)CC5/C=C\CCCCC[C@H](NC(=O)OC5CCCC5)C(=O)N4C3)cc(-c3csc(NC(=O)C(C)C)n3)nc2c1C (some centres unmarked)	cell-free assay	–	competition with immobilised ligand	1 µM	remaining binding	71%
CCCS(=O)(=O)Nc1ccc(F)c(C(=O)c2c[nH]c3ncc(-c4ccc(Cl)cc4)cc23)c1F	enzyme activity	inhibitor	–	1 µM	inhibition	< 10%
CCN1CCC2(CC1)NC(=O)c1c(c3ccc(Cl)c(Cl)c3n1C)C2C#N (racemic)	thermal stability	–	DSF	10 µM	ΔTm	-0.1 °C
O=C1CCc2cc(Nc3cc(OC4CCOCC4)c([N+](=O)[O-])cc3Cl)ccc2N1	cell-free assay	–	competition with immobilised ligand	1 µM	remaining binding	86%
COc1cc(/C=C/C(=O)CC(=O)/C=C/c2ccc(O)c(OC)c2)ccc1O	enzyme activity	inhibitor	–	1 µM	activity vs control	104%
CN(C)C(=O)Cn1cc(-c2nc([C@@](C)(c3ccc(-c4cnc(N)nc4)cc3)C3CC3)no2)cn1	cell-free assay	–	competition with immobilised ligand	1 µM	remaining binding	75%
CNC(=O)c1cc(Oc2ccc(NC(=O)Nc3ccc(Cl)c(C(F)(F)F)c3)cc2)ccn1	enzyme activity	inhibitor	–	0.3 µM	inhibition	7%
Cn1c(=O)n(-c2ccc(C(C)(C)C#N)cc2)c2c3cc(-c4cnc5ccccc5c4)ccc3ncc21	enzyme activity	inhibitor	–	10 µM	remaining activity	89%
O=C(NCc1ncc(C(F)(F)F)cc1Cl)c1ccc2c(c1)C1(CCS(=O)(=O)CC1)[C@@H](C1CC1)N2S(=O)(=O)c1ccc(F)cc1	cell-free assay	–	competition with immobilised ligand	1 µM	remaining binding	82%
N#CCCc1ccc2c(c1)-c1[nH]c3ccc([N+](=O)[O-])cc3c1CC(=O)N2	cell-free assay	–	–	0.5 µM	remaining signal	97.1%
